# Data taken from ChEMBL document CHEMBL1155848 (J Med Chem, 2008).
# Columns and labels:
# Cytochrome P450 2D6 = Cytochrome P450 2D6 (Homo sapiens, UniProt P10635); assay: Inhibition of human recombinant CYP2D6; assay type: ADME
# In short: (§1)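 Recombinant human CYP450 microsomal protein (0.1 mg/mL) with substrate in 50 mM potassium phosphate, pH 7.4. Compound (range of concentrations, methanol) preincubated 10 min at 37 °C. Reaction started with an NADPH-generating system. Fluorescent metabolite formation followed over 10 min. Rates converted to percent of mean control; IC50 from the slope of the plot. Miconazole included as positive control.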
# Cytochrome P450 3A4 [1] = target: T1, Cytochrome P450 3A4 (Homo sapiens, UniProt P08684); assay: Inhibition of human recombinant CYP3A4 using 7-benzyloxyquinoline substrate; assay type: ADME
# T1 sequence (P08684 whole entry): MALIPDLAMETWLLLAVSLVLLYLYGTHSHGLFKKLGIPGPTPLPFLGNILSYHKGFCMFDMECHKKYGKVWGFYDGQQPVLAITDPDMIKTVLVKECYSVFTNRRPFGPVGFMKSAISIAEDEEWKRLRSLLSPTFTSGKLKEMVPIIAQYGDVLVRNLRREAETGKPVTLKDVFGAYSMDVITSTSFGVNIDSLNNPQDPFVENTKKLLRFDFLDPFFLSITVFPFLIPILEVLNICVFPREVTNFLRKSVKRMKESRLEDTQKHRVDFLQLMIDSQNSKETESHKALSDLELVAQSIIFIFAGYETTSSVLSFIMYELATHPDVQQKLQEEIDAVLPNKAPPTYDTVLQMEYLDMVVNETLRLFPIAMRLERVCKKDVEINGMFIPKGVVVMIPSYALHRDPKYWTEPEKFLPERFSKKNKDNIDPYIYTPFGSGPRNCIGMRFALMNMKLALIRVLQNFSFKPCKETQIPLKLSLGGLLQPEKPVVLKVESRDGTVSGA
# In short: (§2)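 Recombinant human CYP450 microsomal protein (0.1 mg/mL) with substrate and a concentration range of compound (dissolved in methanol), preincubated 10 min at 37 °C in 50 mM potassium phosphate pH 7.4. Reaction started with an NADPH-generating system. Fluorescent metabolite formation followed over 10 min. Rates converted to percent of mean control rate, and IC50 derived from the plot. Miconazole served as positive control.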
# Cytochrome P450 2C9 = Cytochrome P450 2C9 (Homo sapiens, UniProt P11712); assay: Inhibition of human recombinant CYP2C9; assay type: ADME
# Cytochrome P450 2C9, sequence (P11712 whole entry): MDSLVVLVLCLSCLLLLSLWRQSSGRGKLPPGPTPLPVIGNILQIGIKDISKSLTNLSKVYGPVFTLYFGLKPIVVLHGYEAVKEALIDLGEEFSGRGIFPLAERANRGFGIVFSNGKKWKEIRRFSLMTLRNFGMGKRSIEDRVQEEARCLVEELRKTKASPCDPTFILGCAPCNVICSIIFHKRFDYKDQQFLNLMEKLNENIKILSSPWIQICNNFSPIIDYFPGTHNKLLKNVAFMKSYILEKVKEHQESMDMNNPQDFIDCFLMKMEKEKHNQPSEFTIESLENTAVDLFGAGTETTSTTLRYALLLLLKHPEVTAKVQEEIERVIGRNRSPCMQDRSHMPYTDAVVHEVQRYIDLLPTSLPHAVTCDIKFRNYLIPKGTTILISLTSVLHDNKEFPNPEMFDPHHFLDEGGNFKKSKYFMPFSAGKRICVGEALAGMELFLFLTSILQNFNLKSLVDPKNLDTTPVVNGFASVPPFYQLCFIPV
# Cytochrome P450 2C19 = Cytochrome P450 2C19 (Homo sapiens, UniProt P33261); assay: Inhibition of human recombinant CYP2C19; assay type: ADME; in short: as §1
# Cytochrome P450 2C19, sequence (P33261 whole entry): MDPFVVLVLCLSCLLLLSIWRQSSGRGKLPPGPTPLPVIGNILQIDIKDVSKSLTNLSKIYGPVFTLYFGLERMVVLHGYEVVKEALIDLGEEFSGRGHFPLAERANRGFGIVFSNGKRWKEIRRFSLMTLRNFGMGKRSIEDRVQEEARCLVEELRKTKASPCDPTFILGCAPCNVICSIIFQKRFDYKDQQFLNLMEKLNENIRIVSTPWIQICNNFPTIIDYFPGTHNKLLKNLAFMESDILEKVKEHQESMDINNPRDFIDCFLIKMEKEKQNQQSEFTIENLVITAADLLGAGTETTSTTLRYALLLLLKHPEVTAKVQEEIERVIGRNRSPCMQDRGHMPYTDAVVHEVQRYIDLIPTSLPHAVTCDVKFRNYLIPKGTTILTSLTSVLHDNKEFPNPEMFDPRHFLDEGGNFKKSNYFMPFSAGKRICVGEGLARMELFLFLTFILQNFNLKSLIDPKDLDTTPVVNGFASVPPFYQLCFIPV
# HUVEC [2] = assay: Inhibition of VEGF-induced HUVEC proliferation by BrdU incorporation method after 72 hrs; assay type: functional, cell-based; details: Homo sapiens
# In short: (§3)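 HUVEC seeded in 5% FBS medium on type 1 collagen, held overnight at 37 °C, 5% CO2. Inhibitor at various concentrations added in serum-free medium. After 30 min, VEGF (10 ng/mL) or bFGF (0.3 ng/mL) added. Cells incubated a further 72 h, with BrdU (10 µM) present for the last 18–24 h. Incorporation read by ELISA; IC50 from fit of y = Vmax(1 − x/(K + x)).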
# Cytochrome P450 3A4 [3] = target: T1, Cytochrome P450 3A4; assay: Inhibition of human recombinant CYP3A4 using diethoxyfluorescein substrate; assay type: ADME; in short: as §2
# [4] = target: T2, Vascular endothelial growth factor receptor 2 (Homo sapiens, UniProt P35968); assay: Inhibition of VEGFR2
# T2 sequence (P35968 whole entry): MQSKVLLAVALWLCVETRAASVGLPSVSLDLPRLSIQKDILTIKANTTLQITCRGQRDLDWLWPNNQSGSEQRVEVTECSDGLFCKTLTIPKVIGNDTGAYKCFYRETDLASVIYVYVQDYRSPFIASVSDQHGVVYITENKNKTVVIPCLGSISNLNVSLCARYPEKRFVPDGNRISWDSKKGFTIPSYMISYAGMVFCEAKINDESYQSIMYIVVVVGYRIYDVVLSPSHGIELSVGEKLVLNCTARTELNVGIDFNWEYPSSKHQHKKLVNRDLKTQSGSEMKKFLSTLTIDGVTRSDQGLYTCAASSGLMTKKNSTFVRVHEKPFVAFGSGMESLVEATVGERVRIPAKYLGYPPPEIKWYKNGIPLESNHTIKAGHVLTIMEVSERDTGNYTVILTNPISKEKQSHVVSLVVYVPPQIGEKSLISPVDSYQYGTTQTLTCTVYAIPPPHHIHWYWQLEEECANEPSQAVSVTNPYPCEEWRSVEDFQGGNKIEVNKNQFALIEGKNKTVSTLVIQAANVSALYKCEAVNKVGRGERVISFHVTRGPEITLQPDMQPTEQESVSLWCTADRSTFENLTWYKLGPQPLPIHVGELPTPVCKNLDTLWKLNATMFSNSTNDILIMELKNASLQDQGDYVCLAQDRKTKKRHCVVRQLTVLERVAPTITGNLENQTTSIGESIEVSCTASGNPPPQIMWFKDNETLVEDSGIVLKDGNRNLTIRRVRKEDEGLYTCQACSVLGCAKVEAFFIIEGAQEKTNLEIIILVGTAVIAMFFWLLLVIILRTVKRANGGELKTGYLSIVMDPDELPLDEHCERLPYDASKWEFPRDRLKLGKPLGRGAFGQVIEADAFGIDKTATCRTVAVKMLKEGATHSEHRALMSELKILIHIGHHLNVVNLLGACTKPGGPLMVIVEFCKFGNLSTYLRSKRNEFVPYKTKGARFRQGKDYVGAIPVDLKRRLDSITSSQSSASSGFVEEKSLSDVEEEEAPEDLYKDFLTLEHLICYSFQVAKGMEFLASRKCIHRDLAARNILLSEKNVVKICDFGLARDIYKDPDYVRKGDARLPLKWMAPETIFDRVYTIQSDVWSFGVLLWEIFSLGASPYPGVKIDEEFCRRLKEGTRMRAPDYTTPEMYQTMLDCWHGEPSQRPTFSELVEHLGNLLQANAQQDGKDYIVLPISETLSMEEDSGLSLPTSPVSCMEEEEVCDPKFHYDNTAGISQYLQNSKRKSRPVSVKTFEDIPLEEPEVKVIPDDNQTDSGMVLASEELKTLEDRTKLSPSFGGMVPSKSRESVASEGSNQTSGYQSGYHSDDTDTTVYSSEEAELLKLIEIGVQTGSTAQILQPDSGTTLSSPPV
# HUVEC [5] = assay: Inhibition of VEGF-induced HUVEC proliferation; assay type: functional, cell-based; details: Homo sapiens; in short: as §3
# HUVEC [6] = assay: Inhibition of basic-fibroblast growth factor-induced HUVEC proliferation; assay type: functional, cell-based; details: Homo sapiens; in short: as §3
# [7] = Oral bioavailability in rat at 10 mg/kg; assay type: ADME, organism-based; details: in vivo
# [8] = Clearance in rat at 10 mg/kg; assay type: ADME, organism-based; parameters: dose 10 mg/kg; details: in vivo
# [9] = target: T2, Vascular endothelial growth factor receptor 2; assay: Inhibition of human recombinant VEGFR2
# HT-29 [10] = assay: Antitumor activity against human HT29 cells xenografted in mouse assessed as inhibition of tumor growth at 100 mg/kg, po relative to control; assay type: functional
# [11] = AUC (0 to infinity) in mouse at 10 mg/kg, po; assay type: ADME, organism-based; parameters: time infinity, dose 10 mg/kg, route oral; details: plasma
# [12] = Protein binding in mouse plasma by equilibrium dialysis; assay type: ADME, cell-free; details: read-out: PPB
# [13] = AUC (0 to infinity) in mouse at 100 mg/kg, po; assay type: ADME, organism-based; parameters: time infinity, dose 100 mg/kg, route oral; details: plasma
# [14] = Plasma concentration in mouse at 10 mg/kg, po after 12 hrs; assay type: ADME, organism-based; parameters: dose 10 mg/kg, route oral
# [15] = Oral bioavailability in monkey at 5 mg/kg; assay type: ADME, organism-based, Macaca mulatta; details: rhesus monkey, in vivo
# [16] = Clearance in monkey at 5 mg/kg; assay type: ADME, organism-based, Macaca mulatta; parameters: dose 5 mg/kg; details: rhesus monkey, in vivo
# [17] = Antitumor activity against human A375P cells xenografted in mouse assessed as inhibition of tumor growth at 30 mg/kg, po relative to control; assay type: functional
# [18] = Antitumor activity against human A375P cells xenografted in mouse assessed as inhibition of tumor growth at 100 mg/kg, po relative to control; assay type: functional
# [19] = Plasma concentration in mouse at 30 mg/kg, po after 12 hrs; assay type: ADME, organism-based; parameters: dose 30 mg/kg, route oral
# Mus musculus [20] = assay: Inhibition of angiogenesis in Swiss Nu/Nu mouse assessed as hemoglobin content at 100 mg/kg, po by bFGF/matrigel plug assay; assay type: functional
# [21] = Oral bioavailability in dog at 1 mg/kg; assay type: ADME, organism-based, Canis lupus familiaris; details: in vivo
# HT-29 [22] = assay: Antitumor activity against human HT29 cells xenografted in mouse assessed as inhibition of tumor growth at 10 mg/kg, po relative to control; assay type: functional
# HN5 [23] = assay: Antitumor activity against human HN5 cells xenografted in mouse assessed as inhibition of tumor growth at 30 mg/kg, po relative to control; assay type: functional
# [24] = AUC (0 to infinity) in mouse at 30 mg/kg, po; assay type: ADME, organism-based; parameters: dose 30 mg/kg, route oral, time infinity; details: plasma
# HN5 [25] = assay: Antitumor activity against human HN5 cells xenografted in mouse assessed as inhibition of tumor growth at 10 mg/kg, po relative to control; assay type: functional
# [26] = Antitumor activity against human A375P cells xenografted in mouse assessed as inhibition of tumor growth at 10 mg/kg, po relative to control; assay type: functional
# HT-29 [27] = assay: Antitumor activity against human HT29 cells xenografted in mouse assessed as inhibition of tumor growth at 30 mg/kg, po relative to control; assay type: functional
# Mus musculus [28] = assay: Inhibition of angiogenesis in Swiss Nu/Nu mouse assessed as hemoglobin content at 10 mg/kg, po by bFGF/matrigel plug assay; assay type: functional
# [29] = Clearance in dog at 1 mg/kg; assay type: ADME, organism-based, Canis lupus familiaris; parameters: dose 1 mg/kg; details: in vivo
# [30] = Plasma concentration in mouse at 100 mg/kg, po after 12 hrs; assay type: ADME, organism-based; parameters: dose 100 mg/kg, route oral
# Mus musculus [31] = assay: Inhibition of angiogenesis in Swiss Nu/Nu mouse assessed as hemoglobin content at 30 mg/kg, po by bFGF/matrigel plug assay; assay type: functional
# HN5 [32] = assay: Antitumor activity against human HN5 cells xenografted in mouse assessed as inhibition of tumor growth at 100 mg/kg, po relative to control; assay type: functional
# Cytochrome P450 2D6, sequence (P10635 whole entry): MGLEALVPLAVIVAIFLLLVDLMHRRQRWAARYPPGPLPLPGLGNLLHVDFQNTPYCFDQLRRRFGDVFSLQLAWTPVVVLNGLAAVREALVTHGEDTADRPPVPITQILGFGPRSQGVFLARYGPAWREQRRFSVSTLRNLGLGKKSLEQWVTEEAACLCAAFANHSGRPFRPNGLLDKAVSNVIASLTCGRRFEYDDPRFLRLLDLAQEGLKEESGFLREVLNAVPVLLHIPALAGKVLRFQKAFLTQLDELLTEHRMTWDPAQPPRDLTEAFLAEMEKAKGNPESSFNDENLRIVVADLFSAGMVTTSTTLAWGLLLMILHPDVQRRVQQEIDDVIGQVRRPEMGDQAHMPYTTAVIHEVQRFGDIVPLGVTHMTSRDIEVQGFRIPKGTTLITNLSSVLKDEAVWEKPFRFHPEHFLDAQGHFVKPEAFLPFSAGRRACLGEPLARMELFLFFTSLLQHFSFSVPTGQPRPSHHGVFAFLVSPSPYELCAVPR
compound,measurement,setting,value
Cc1c2ccc(N(C)c3ccnc(Nc4cccc(S(N)(=O)=O)c4)n3)cc2nn1C,IC50,Cytochrome P450 2D6,16 µM
same,IC50,Cytochrome P450 3A4 [1],31 µM
same,IC50,Cytochrome P450 2C9,1.4 µM
same,IC50,Cytochrome P450 2C19,20 µM
same,IC50,HUVEC [2],0.023 µM
same,IC50,Cytochrome P450 3A4 [3],16 µM
Cc1ccc(Nc2ccnc(Nc3cccc(Br)c3)n2)cc1O,IC50,[4],0.0063 µM
same,IC50,HUVEC [5],0.54 µM
same,IC50,HUVEC [6],3.5 µM
Fc1cnc(Nc2cccc(Br)c2)nc1Nc1cccc(Br)c1,IC50,[4],0.4 µM
CCS(=O)(=O)c1ccc(OC)c(Nc2nccc(N(C)c3ccc4c(C)n[nH]c4c3)n2)c1,bioavailability,[7],65%
same,clearance,[8],10 mL/min/kg
Cc1c2ccc(N(C)c3ccnc(Nc4cccc(S(N)(=O)=O)c4)n3)cc2nn1Cc1ccccc1,IC50,Cytochrome P450 2D6,66 µM
same,IC50,Cytochrome P450 3A4 [1],79 µM
same,IC50,Cytochrome P450 2C9,0.5 µM
same,IC50,Cytochrome P450 2C19,1.4 µM
same,IC50,HUVEC [2],11 µM
same,IC50,Cytochrome P450 3A4 [3],74 µM
Cc1nc2cc(N(C)c3ccnc(Nc4cccc(S(N)(=O)=O)c4)n3)ccc2n1C,IC50,Cytochrome P450 2D6,33 µM
same,IC50,Cytochrome P450 3A4 [1],45 µM
same,IC50,Cytochrome P450 2C9,9 µM
same,IC50,Cytochrome P450 2C19,33 µM
same,IC50,HUVEC [2],1.4 µM
same,IC50,Cytochrome P450 3A4 [3],27 µM
Cc1n[nH]c2cc(N(C)c3ccnc(Nc4cccc(S(N)(=O)=O)c4)n3)ccc12,IC50,Cytochrome P450 2D6,4.8 µM
same,IC50,Cytochrome P450 3A4 [1],16 µM
same,IC50,Cytochrome P450 2C9,0.7 µM
same,IC50,Cytochrome P450 2C19,7.2 µM
same,IC50,HUVEC [2],0.094 µM
same,IC50,Cytochrome P450 3A4 [3],7.6 µM
CN(c1ccc2cn(C)nc2c1)c1ccnc(Nc2cccc(S(N)(=O)=O)c2)n1,IC50,Cytochrome P450 2D6,18 µM
same,IC50,Cytochrome P450 3A4 [1],3.9 µM
same,IC50,Cytochrome P450 2C9,2.9 µM
same,IC50,Cytochrome P450 2C19,9.2 µM
same,IC50,HUVEC [2],0.11 µM
same,IC50,Cytochrome P450 3A4 [3],4.7 µM
COc1cc2ncnc(Nc3ccc(C)c(O)c3)c2cc1OC,IC50,[9],0.0006 µM
Cc1nc2ccc(N(C)c3ccnc(Nc4cccc(S(N)(=O)=O)c4)n3)cc2n1C,IC50,Cytochrome P450 2D6,25 µM
same,IC50,Cytochrome P450 3A4 [1],1.7 µM
same,IC50,Cytochrome P450 2C9,15 µM
same,IC50,Cytochrome P450 2C19,26 µM
same,IC50,HUVEC [2],2.8 µM
same,IC50,Cytochrome P450 3A4 [3],26 µM
COc1cc2ncnc(Nc3ccc4c(C)n[nH]c4c3)c2cc1OC,IC50,[4],0.0017 µM
CCS(=O)(=O)c1ccc(OC)c(Nc2nccc(Nc3ccc4c(C)n[nH]c4c3)n2)c1,IC50,HUVEC [5],0.13 µM
same,bioavailability,[7],28%
same,IC50,HUVEC [6],13 µM
same,clearance,[8],40 mL/min/kg
COc1cc(Nc2nccc(Nc3ccc4c(C)n[nH]c4c3)n2)cc(OC)c1OC [GW612286X],IC50,HUVEC [5],0.18 µM
same,bioavailability,[7],85%
same,clearance,[8],16 mL/min/kg
Cc1nn(C)c2cc(N(C)c3ccnc(Nc4cccc(S(N)(=O)=O)c4)n3)ccc12 [GW770220A],IC50,Cytochrome P450 2D6,6.3 µM
same,IC50,Cytochrome P450 3A4 [1],1.7 µM
same,IC50,Cytochrome P450 2C9,1 µM
same,IC50,Cytochrome P450 2C19,9.3 µM
same,IC50,HUVEC [2],1.4 µM
same,IC50,Cytochrome P450 3A4 [3],13 µM
Cc1ccc(Nc2nccc(N(C)c3ccc4c(C)n(C)nc4c3)n2)cc1S(N)(=O)=O [PAZOPANIB],inhibition in vivo at 100 mg/kg,HT-29 [10],69%
same,AUC(0-inf),[11],220 µg·h/mL
same,fraction unbound,[12],< 0.001
same,AUC(0-inf),[13],1140 µg·h/mL
same,concentration at 12 h,[14],6320 ng/mL
same,bioavailability,[7],72%
same,bioavailability,[15],65%
same,clearance,[16],1.4 mL/min/kg
same,inhibition in vivo at 30 mg/kg,[17],35%
same,inhibition in vivo at 100 mg/kg,[18],55%
same,concentration at 12 h,[19],24800 ng/mL
same,inhibition in vivo at 100 mg/kg,Mus musculus [20],83%
same,bioavailability,[21],47%
same,inhibition in vivo at 10 mg/kg,HT-29 [22],32%
same,inhibition in vivo at 30 mg/kg,HN5 [23],102%
same,AUC(0-inf),[24],657 µg·h/mL
same,clearance,[8],1.4 mL/min/kg
same,inhibition in vivo at 10 mg/kg,HN5 [25],99%
same,inhibition in vivo at 10 mg/kg,[26],16%
same,inhibition in vivo at 30 mg/kg,HT-29 [27],59%
same,inhibition in vivo at 10 mg/kg,Mus musculus [28],0%
same,clearance,[29],1.4 mL/min/kg
same,concentration at 12 h,[30],38500 ng/mL
same,inhibition in vivo at 30 mg/kg,Mus musculus [31],57%
same,inhibition in vivo at 100 mg/kg,HN5 [32],110%
COc1cc2/c(=N/c3ccc(Br)cc3F)nc[nH]c2cc1OCC1CCN(C)CC1 [VANDETANIB],IC50,HUVEC [5],0.4 µM
